Experimental data taken from ChEMBL document CHEMBL4184148 (Bioorg Med Chem Lett, 2017).

Assays:
[1] = target: Phosphatidylinositol 4,5-bisphosphate 3-kinase catalytic subunit alpha isoform (Homo sapiens) (UniProt P42336); test: Binding affinity to wild-type human partial length PIK3CA (R108 to N1068 residues) expressed in HEK293 cells at 1 uM by Kinomescan method relative to control; format: cell-based
[2] = target: Serine/threonine-protein kinase 36 (Homo sapiens) (UniProt Q9NRP7); test: Binding affinity to wild-type human partial length STK36 (M1 to T271 residues) expressed in Escherichia coli BL21 at 1 uM by Kinomescan method relative to control
Sequence of Serine/threonine-protein kinase 36 (Homo sapiens) (Q9NRP7 whole entry, the tested form may be a part): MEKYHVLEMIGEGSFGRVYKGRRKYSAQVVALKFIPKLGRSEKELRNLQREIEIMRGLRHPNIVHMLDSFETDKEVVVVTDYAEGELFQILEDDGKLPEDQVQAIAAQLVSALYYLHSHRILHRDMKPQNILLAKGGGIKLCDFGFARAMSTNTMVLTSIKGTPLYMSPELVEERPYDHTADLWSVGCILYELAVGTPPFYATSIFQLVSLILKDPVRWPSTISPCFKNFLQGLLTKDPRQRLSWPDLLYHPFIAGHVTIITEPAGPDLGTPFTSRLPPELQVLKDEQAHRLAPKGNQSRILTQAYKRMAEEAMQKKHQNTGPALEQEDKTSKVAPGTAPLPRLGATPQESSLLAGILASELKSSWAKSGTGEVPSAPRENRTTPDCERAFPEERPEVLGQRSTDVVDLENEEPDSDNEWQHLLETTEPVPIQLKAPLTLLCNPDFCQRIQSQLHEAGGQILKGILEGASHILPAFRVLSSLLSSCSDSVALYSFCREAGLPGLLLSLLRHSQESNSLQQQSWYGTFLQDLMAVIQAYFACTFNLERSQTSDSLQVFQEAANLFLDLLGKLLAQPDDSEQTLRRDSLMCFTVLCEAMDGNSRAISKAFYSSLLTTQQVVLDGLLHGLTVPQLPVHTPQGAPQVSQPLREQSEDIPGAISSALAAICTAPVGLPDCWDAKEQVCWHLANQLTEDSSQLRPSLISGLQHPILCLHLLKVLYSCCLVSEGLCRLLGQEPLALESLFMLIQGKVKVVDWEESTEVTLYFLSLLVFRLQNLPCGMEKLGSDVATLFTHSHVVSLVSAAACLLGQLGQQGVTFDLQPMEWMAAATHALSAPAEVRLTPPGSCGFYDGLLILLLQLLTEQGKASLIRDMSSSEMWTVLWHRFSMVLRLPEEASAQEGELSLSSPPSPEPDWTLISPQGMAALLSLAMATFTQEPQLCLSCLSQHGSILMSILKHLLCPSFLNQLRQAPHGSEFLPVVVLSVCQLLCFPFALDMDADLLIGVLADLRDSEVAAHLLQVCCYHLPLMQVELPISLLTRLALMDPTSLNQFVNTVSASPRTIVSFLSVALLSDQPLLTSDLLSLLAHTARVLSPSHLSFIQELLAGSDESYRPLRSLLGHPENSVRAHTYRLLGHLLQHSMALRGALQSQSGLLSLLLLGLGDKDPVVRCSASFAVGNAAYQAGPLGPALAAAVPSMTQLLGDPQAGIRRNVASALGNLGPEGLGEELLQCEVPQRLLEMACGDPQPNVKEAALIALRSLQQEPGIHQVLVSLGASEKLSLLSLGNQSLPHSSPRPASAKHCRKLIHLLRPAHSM

[3] = target: Phosphatidylinositol 3-kinase C2 domain-containing subunit gamma (Homo sapiens) (UniProt O75747); test: Binding affinity to wild-type human partial length PIK3C2G (M1 to I1446 residues) expressed in HEK293 cells at 1 uM by Kinomescan method relative to control; format: cell-based
[4] = target: Testis-specific serine/threonine-protein kinase 3 (Homo sapiens) (UniProt Q96PN8); test: Binding affinity to wild-type human full length TSSK3 (M1 to T268 residues) expressed in HEK293 cells at 1 uM by Kinomescan method relative to control; format: cell-based
Method in brief: (§1)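 Kinome-wide competition binding panel run by an outside provider, with each compound tested at a single concentration. Activity is read against the kinase panel.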

[5] = target: Serine/threonine-protein kinase pim-3 (Homo sapiens) (UniProt Q86V86); test: Binding affinity to wild-type human partial length PIM3 (G16 to A317 residues) expressed in Escherichia coli BL21 at 1 uM by Kinomescan method relative to control
[6] = target: Protein kinase C iota type (Homo sapiens) (UniProt P41743); test: Binding affinity to wild-type human partial length PRKCI (H215 to V587 residues) expressed in HEK293 cells at 1 uM by Kinomescan method relative to control; format: cell-based
Sequence of Protein kinase C iota type (Homo sapiens) (P41743 whole entry, the tested form may be a part): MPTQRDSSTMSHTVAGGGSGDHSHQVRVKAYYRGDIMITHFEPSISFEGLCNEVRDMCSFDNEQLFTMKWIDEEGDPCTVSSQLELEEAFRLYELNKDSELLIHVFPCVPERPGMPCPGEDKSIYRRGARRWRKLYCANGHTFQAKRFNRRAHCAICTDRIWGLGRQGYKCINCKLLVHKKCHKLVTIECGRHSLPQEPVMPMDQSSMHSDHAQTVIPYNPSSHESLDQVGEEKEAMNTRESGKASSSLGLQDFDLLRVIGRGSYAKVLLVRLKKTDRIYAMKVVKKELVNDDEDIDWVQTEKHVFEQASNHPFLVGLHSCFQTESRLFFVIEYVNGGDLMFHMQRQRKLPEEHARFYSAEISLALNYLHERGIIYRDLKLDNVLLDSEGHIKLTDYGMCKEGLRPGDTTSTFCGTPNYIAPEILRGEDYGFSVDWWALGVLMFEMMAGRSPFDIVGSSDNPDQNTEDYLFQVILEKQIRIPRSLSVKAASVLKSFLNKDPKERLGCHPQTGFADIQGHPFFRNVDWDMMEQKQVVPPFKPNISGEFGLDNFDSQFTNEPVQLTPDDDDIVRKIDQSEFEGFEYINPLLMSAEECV

[7] = target: Vascular endothelial growth factor receptor 3 (Homo sapiens) (UniProt P35916); test: Binding affinity to wild-type human partial length FLT4 (E821 to E1196 residues) expressed in Escherichia coli BL21 at 1 uM by Kinomescan method relative to control
[8] = target: cGMP-dependent protein kinase 1 (Homo sapiens) (UniProt Q13976); test: Binding affinity to wild-type human partial length PRKG1 (L339 to F686 residues) expressed in Escherichia coli BL21 at 1 uM by Kinomescan method relative to control
[9] = target: Homeodomain-interacting protein kinase 2 (Homo sapiens) (UniProt Q9H2X6); test: Binding affinity to wild-type human partial length HIPK2 (M153 to S564 residues) expressed in HEK293 cells at 1 uM by Kinomescan method relative to control; format: cell-based
[10] = target: Cyclin-dependent kinase 3 (Homo sapiens) (UniProt Q00526); test: Binding affinity to wild-type human full length CDK3 (M1 to H305 residues) expressed in Escherichia coli BL21 at 1 uM by Kinomescan method relative to control
Sequence of Cyclin-dependent kinase 3 (Homo sapiens) (Q00526 whole entry, looked up, the tested form may be a part): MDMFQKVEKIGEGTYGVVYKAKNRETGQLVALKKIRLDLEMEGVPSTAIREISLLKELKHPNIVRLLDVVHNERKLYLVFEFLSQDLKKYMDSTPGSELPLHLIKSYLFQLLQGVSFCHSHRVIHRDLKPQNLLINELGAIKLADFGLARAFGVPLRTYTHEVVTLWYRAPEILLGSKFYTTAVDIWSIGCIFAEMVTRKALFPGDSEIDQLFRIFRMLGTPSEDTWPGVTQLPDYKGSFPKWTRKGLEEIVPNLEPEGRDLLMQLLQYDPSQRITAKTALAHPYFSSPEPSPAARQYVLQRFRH
Method in brief: (§2)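 Run as one kinome-wide competition binding panel with each compound at a single fixed concentration. Results were plotted as a kinome-wide selectivity map.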

[11] = test system: Receptor-type tyrosine-protein kinase FLT3 (Homo sapiens), P36888 [N841I]; test: Binding affinity to human partial length FLT3 N841I mutant (V592 to Y969 residues) expressed in Escherichia coli BL21 at 1 uM by Kinomescan method relative to control
[12] = target: Tyrosine-protein kinase Mer (Homo sapiens) (UniProt Q12866); test: Binding affinity to wild-type human partial length MERTK (R557 to L884 residues) expressed in Escherichia coli BL21 at 1 uM by Kinomescan method relative to control
[13] = target: Serine/threonine-protein kinase N2 (Homo sapiens) (UniProt Q16513); test: Binding affinity to wild-type human partial length PKN2 (E634 to C984 residues) expressed in Escherichia coli BL21 at 1 uM by Kinomescan method relative to control
Sequence of Serine/threonine-protein kinase N2 (Homo sapiens) (Q16513 whole entry, looked up, the tested form may be a part): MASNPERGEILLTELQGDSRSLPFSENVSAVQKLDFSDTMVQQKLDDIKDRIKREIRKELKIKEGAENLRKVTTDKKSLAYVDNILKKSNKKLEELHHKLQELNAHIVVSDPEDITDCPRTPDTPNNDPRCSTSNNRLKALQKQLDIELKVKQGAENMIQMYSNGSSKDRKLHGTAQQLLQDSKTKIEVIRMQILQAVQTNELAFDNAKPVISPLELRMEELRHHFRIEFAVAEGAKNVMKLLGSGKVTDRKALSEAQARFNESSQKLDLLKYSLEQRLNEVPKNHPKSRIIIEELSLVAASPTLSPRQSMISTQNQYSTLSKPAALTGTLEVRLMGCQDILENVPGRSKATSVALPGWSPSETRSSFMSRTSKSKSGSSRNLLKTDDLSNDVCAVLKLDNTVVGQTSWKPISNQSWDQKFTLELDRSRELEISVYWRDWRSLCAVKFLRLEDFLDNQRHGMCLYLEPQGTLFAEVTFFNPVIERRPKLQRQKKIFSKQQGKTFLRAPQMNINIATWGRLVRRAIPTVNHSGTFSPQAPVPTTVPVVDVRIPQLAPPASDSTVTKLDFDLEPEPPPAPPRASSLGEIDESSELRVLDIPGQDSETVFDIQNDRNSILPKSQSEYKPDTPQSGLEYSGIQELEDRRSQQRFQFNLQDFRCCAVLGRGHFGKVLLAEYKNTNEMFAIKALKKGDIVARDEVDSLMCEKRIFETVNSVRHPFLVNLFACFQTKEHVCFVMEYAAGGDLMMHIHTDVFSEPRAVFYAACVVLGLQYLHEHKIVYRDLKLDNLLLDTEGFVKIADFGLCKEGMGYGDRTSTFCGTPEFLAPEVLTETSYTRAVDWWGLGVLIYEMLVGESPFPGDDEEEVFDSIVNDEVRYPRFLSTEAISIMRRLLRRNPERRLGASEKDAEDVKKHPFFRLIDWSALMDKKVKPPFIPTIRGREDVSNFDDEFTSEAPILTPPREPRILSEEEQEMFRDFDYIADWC

[14] = target: Non-receptor tyrosine-protein kinase TYK2 (Homo sapiens) (UniProt P29597); test: Binding affinity to wild-type human partial length TYK2 JH2 pseudokinase domain (G556 to D888 residues) expressed in HEK293 cells at 1 uM by Kinomescan method relative to control; format: cell-based
[15] = target: Serine/threonine-protein kinase Nek1 (Homo sapiens) (UniProt Q96PY6); test: Binding affinity to wild-type human partial length NEK1 (M1 to K278 residues) expressed in Escherichia coli BL21 at 1 uM by Kinomescan method relative to control
Sequence of Serine/threonine-protein kinase Nek1 (Homo sapiens) (Q96PY6 whole entry, the tested form may be a part): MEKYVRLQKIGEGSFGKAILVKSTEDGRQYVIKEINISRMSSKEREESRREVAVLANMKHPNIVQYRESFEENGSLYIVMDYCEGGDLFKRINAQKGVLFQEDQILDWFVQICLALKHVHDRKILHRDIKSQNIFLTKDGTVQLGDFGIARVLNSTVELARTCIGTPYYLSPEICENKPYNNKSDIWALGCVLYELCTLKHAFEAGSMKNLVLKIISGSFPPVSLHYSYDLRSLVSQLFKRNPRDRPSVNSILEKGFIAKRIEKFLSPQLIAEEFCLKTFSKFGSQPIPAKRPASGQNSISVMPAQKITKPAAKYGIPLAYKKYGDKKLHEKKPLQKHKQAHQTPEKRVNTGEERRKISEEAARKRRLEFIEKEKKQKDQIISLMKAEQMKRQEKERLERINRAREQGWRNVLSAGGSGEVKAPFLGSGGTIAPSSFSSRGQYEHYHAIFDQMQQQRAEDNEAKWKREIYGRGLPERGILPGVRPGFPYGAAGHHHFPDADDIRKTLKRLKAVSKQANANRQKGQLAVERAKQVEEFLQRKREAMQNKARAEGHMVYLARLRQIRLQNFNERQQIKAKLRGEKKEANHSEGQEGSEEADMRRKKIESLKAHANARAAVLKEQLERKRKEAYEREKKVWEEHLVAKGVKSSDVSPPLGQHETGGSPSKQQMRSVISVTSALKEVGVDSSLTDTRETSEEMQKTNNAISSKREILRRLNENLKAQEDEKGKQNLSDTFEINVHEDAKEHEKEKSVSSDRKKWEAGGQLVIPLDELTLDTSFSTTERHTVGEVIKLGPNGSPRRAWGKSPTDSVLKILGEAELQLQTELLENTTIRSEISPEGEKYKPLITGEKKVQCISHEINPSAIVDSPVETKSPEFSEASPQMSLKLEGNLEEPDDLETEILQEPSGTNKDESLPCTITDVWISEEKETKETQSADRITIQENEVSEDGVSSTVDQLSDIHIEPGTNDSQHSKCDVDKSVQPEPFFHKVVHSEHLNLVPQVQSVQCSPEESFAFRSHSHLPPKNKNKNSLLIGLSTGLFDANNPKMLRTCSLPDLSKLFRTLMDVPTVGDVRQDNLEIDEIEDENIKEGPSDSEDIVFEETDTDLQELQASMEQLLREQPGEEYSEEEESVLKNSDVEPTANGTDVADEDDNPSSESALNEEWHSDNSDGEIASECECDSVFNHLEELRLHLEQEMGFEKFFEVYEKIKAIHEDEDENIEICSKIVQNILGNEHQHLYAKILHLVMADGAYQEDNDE

[16] = target: Mitogen-activated protein kinase 1 (Homo sapiens) (UniProt P28482); test: Binding affinity to wild-type human full length ERK2 (M1 to S360 residues) expressed in Escherichia coli BL21 at 1 uM by Kinomescan method relative to control; method in brief: as §2
[17] = target: Vascular endothelial growth factor receptor 2 (Homo sapiens) (UniProt P35968); test: Binding affinity to wild-type human partial length VEGFR2 (R787 to P1253 residues) expressed in HEK293 cells at 1 uM by Kinomescan method relative to control; format: cell-based
[18] = test system: Tyrosine-protein kinase ABL1 (Homo sapiens), P00519 [H396P]; test: Binding affinity to human non-phosphorylated ABL1 H396P mutant (S229 to K512 residues) expressed in HEK293 cells at 1 uM by Kinomescan method relative to control; format: cell-based
[19] = target: Fibroblast growth factor receptor 1 (Homo sapiens) (UniProt P11362); test: Binding affinity to wild-type human partial length FGFR1 (P357 to V669 residues) expressed in Escherichia coli BL21 at 1 uM by Kinomescan method relative to control
[20] = target: 5'-AMP-activated protein kinase catalytic subunit alpha-2 (Homo sapiens) (UniProt P54646); test: Binding affinity to wild-type human partial length AMPK alpha2 (M1 to E306 residues) expressed in Escherichia coli BL21 at 1 uM by Kinomescan method relative to control; method in brief: as §1
Sequence of 5'-AMP-activated protein kinase catalytic subunit alpha-2 (Homo sapiens) (P54646 whole entry, looked up, the tested form may be a part): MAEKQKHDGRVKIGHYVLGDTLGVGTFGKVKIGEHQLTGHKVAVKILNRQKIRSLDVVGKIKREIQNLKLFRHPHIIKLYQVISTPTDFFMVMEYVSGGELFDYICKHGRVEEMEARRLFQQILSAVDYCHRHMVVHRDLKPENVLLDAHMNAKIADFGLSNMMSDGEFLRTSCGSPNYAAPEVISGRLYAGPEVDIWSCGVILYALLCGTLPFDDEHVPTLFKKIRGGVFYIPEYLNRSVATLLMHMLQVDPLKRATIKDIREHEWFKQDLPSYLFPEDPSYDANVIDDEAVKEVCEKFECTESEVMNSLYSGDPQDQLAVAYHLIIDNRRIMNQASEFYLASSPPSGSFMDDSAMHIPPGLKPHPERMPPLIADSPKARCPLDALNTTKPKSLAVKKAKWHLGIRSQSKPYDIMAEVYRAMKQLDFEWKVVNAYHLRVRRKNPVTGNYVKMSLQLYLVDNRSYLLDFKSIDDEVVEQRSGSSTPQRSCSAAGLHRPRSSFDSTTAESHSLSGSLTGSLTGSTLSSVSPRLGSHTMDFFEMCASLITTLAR

[21] = target: Receptor tyrosine-protein kinase erbB-2 (Homo sapiens) (UniProt P04626); test: Binding affinity to wild-type human partial length ERBB2 (K646 to V1225 residues) expressed in HEK293 cells at 1 uM by Kinomescan method relative to control; format: cell-based
[22] = target: Cyclin-dependent kinase 13 (Homo sapiens) (UniProt Q14004); test: Binding affinity to wild-type human partial length CDC2L5 (H675 to S1054 residues) expressed in HEK293 cells at 1 uM by Kinomescan method relative to control; format: cell-based
[23] = test system: Epidermal growth factor receptor (Homo sapiens), P00533 [L861Q]; test: Binding affinity to human partial length EGFR L861Q mutant (R669 to V1011 residues) expressed in Escherichia coli BL21 at 1 uM by Kinomescan method relative to control
[24] = target: Macrophage colony-stimulating factor 1 receptor (Homo sapiens) (UniProt P07333); test: Binding affinity to wild-type human partial length CSF1R (I564 to S939 residues) expressed in Escherichia coli BL21 at 1 uM by Kinomescan method relative to control
[25] = test system: Phosphatidylinositol 4,5-bisphosphate 3-kinase catalytic subunit alpha isoform (Homo sapiens), P42336 [E545A]; test: Binding affinity to human partial length PIK3CA E545A mutant (R108 to N1068 residues) expressed in HEK293 cells at 1 uM by Kinomescan method relative to control; format: cell-based

## CCC(=O)Nc1ccc(C(=O)Nc2ccc(Nc3ncc4c(n3)N(C)c3ccc(C)cc3C(=O)N4C)cc2)cc1
[1]
  Activity: 87%
[2]
  Activity: 93%
[3]
  Activity: 81%
[4]
  Activity: 59%
[5]
  Activity: 82%
[6]
  Activity: 66%
[7]
  Activity: 89%
[8]
  Activity: 100%
[9]
  Activity: 100%
[10]
  Activity: 95%
[11]
  Activity: 81%
[12]
  Activity: 100%
[13]
  Activity: 100%
[14]
  Activity: 93%
[15]
  Activity: 100%
[16]
  Activity: 87%
[17]
  Activity: 76%
[18]
  Activity: 62%
[19]
  Activity: 82%
[20]
  Activity: 100%
[21]
  Activity: 100%
[22]
  Activity: 100%
[23]
  Activity: 97%
[24]
  Activity: 87%
[25]
  Activity: 93%

## C=CC(=O)Nc1ccc(C(=O)Nc2ccc(Nc3ncc4c(n3)N(C)c3ccc(C)cc3C(=O)N4C)cc2)cc1
[1]
  Activity: 76%
[2]
  Activity: 100%
[3]
  Activity: 71%
[4]
  Activity: 100%
[5]
  Activity: 100%
[6]
  Activity: 87%
[7]
  Activity: 98%
[8]
  Activity: 100%
[9]
  Activity: 94%
[10]
  Activity: 100%
[11]
  Activity: 100%
[12]
  Activity: 80%
[13]
  Activity: 75%
[14]
  Activity: 88%
[15]
  Activity: 94%
[16]
  Activity: 99%
[17]
  Activity: 88%
[18]
  Activity: 84%
[19]
  Activity: 84%
[20]
  Activity: 88%
[21]
  Activity: 93%
[22]
  Activity: 99%
[23]
  Activity: 79%
[24]
  Activity: 100%
[25]
  Activity: 78%
